In ChEMBL document CHEMBL1133321, “Synthesis of conformationally constrained analogues of KN62, a potent antagonist of the P2X7-receptor” (Bioorg Med Chem Lett, 2000):

Experiments:
[1] = Inhibition of ATP-stimulated [Ca2+] influx into macrophages loaded with fluorescent indicator fura-2-acetoxymethyl at 1000 nM concentration of compound; type: functional; settings: Homo sapiens
[2] = Inhibition of ATP-stimulated [Ca2+] influx into macrophages loaded with fluorescent indicator fura-2-acetoxymethyl at 500 nM concentration of compound; type: functional; settings: Homo sapiens
Procedure, shortened: (§1)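 Washed human macrophage cells (10⁶/mL) in HEPES-buffered saline were loaded with fura-2 acetoxymethyl ester for 20 min at 37 °C in the dark, in a stirred cuvette. Cells were preincubated with compound at the stated single concentration for 5 min at 37 °C before ATP stimulation. Ca²⁺ influx was read as the 340:380 nm excitation ratio at 500 nm emission, as percent inhibition. Three repeats.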

[3] = Inhibition of ATP-stimulated [Ca2+] influx into macrophages loaded with fluorescent indicator fura-2-acetoxymethyl at 50 nM concentration of compound; type: functional; settings: Homo sapiens; procedure, shortened: as §1
P2X purinoceptor 7 = target: T1, P2X purinoceptor 7 (Homo sapiens, UniProt Q99572); assay: Inhibitory concentration was evaluated against P2X purinoceptor 7
T1 sequence (Q99572 whole entry): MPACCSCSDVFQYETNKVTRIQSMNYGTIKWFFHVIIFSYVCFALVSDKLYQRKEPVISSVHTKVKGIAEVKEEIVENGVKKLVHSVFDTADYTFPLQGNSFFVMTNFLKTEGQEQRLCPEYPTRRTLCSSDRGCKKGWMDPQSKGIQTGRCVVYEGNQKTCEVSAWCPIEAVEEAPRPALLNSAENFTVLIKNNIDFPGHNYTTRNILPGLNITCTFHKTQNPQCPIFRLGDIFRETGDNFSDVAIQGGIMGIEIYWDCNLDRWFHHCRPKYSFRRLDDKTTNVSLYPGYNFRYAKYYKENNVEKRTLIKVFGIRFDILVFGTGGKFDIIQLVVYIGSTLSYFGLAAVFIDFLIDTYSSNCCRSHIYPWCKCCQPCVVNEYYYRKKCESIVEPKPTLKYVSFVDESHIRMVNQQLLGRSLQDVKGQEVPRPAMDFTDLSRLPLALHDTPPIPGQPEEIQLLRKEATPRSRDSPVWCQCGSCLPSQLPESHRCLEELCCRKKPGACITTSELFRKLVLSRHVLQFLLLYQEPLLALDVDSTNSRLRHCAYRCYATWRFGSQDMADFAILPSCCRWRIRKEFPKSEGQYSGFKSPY
Procedure, shortened: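 Human macrophage cells (10⁶/mL, washed, in HEPES-buffered saline) were fura-2-AM loaded for 20 min at 37 °C in the dark. Compounds (25–500 nM) were preincubated 5 min at 37 °C before ATP-stimulated Ca²⁺ influx was measured fluorimetrically (340:380 nm excitation ratio, 500 nm emission). IC50 is the mean from dose-response curves of at least three experiments.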

IC50 (P2X purinoceptor 7)	Compound	inhibition at 1 µM [1]	inhibition at 0.5 µM [2]	inhibition at 0.05 µM [3]
	O=C([C@@H]1Cc2ccc(OS(=O)(=O)c3cccc4cnccc34)cc2CN1S(=O)(=O)c1cccc2cnccc12)N1CCN(c2ccccc2)CC1	25.8%	34.5%	1.66%
13.4 nM	CN([C@@H](Cc1ccc(OS(=O)(=O)c2cccc3cnccc23)cc1)C(=O)N1CCN(c2ccccc2)CC1)S(=O)(=O)c1cccc2cnccc12	100%	100%	94.4%
	O=C([C@@H]1Cc2ccc(OS(=O)(=O)c3cccc4cccnc34)cc2CN1S(=O)(=O)c1cccc2cccnc12)N1CCN(c2ccccc2)CC1	0%	3.4%	6.9%
	O=C([C@@H]1Cc2ccc(OS(=O)(=O)c3cccc4ccccc34)cc2CN1S(=O)(=O)c1cccc2ccccc12)N1CCN(c2ccccc2)CC1	0%	0%	0%
	O=C([C@@H]1Cc2ccc(OS(=O)(=O)c3cccc4ncccc34)cc2CN1S(=O)(=O)c1cccc2ncccc12)N1CCN(c2ccccc2)CC1	66%	72.4%	59%
